ChEMBL document CHEMBL1135298, “Induction of apoptosis by aryl-substituted diamines: role of aromatic group substituents and distance between nitrogens” (Bioorg Med Chem Lett, 2002)

Experiments:
[1] = tested on: MDA-MB-231; experiment: Inhibition of human breast cancer cell line MDA-MB-231 growth; format: functional, cell-based
[2] = tested on: PC-3; experiment: Inhibition of human prostate cancer cell line PC-3 growth; format: functional, cell-based
[3] = tested on: MDA-MB-231; experiment: Compound was evaluated for cytotoxic activity against human breast cancer cell line MDA-MB-231; format: functional, cell-based
Summary of the method: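 MDA-MB-231 grown in medium with 1 mM aminoguanidine, 50 U/mL penicillin, 50 µg/mL streptomycin, 10% FBS and 2 mM L-glutamine. Drug added 24 h after plating, cells grown a further 72 h. Cell number by MTS; IC50 (µM), some values as mean ± error (n).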

[4] = tested on: SK-OV-3; experiment: Compound was evaluated for cytotoxic activity against human ovarian cancer cell line SK-OV-3; format: functional, cell-based
Summary of the method: (§1)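 SK-OV-3, Mes-SA and multidrug-resistant Mes-SA/Dx5 cultured in McCoy's 5A with 1 mM aminoguanidine, penicillin/streptomycin and 10% FBS.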

[5] = tested on: A-375; experiment: Compound was evaluated for cytotoxic activity against human melanoma cell line A375; format: functional, cell-based
Summary of the method: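 A375 melanoma medium contained 1 mM aminoguanidine, penicillin/streptomycin, 10% FBS, 1 mM sodium pyruvate and 2 mM L-glutamine.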

[6] = tested on: PC-3; experiment: Compound was evaluated for cytotoxic activity against human prostate cancer cell line PC-3; format: functional, cell-based
[7] = tested on: Mes-SA/Dx5 (Homo sapiens); experiment: Compound was evaluated for cytotoxic activity against the following human cancer cell MDR Uterine cancer cell line Mes-SA/Dx5
[8] = tested on: MES-SA; experiment: Compound was evaluated for cytotoxic activity against the following human cancer cell Uterine cancer cell line Mes-SA; format: functional, cell-based; summary of the method: as §1
[9] = tested on: SK-MEL-5; experiment: Compound was evaluated for cytotoxic activity against human melanoma cell line SK-Mel-5; format: functional, cell-based
Summary of the method: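 SK-Mel-5 maintained in EMEM supplemented with 1 mM aminoguanidine, 50 U/mL penicillin, 50 µg/mL streptomycin and 10% FBS.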

[10] = target: Nucleic Acid; experiment: Ability to interact with DNA was assessed by a DNA/ethidium bromide dye displacement assay, expressed as DC50 for polydAdT; format: nucleic-acid assay
Summary of the method: (§2)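 Ethidium displacement run by an adapted literature method: 2.5 µM polydAdT with 1.5 µM ethidium bromide in 3.75 mM Tris/NaCl, pH 8.0. Compound added to the DNA–dye complex; DC50 reported.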

[11] = tested on: T47D; experiment: Compound was evaluated for cytotoxic activity against the following human cancer cell Breast cancer cell line T47 D; format: functional, cell-based
Summary of the method: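 T47.D in RPMI 1640 with 1 mM aminoguanidine, penicillin/streptomycin, 10% FBS, 1 mM sodium pyruvate, 2 mM L-glutamine and 0.4% insulin.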

[12] = target: Nucleic Acid; experiment: ability to interact with DNA was assessed by a DNA/ethidium bromide dye displacement assay, expressed as DC50 for polydAdT; format: nucleic-acid assay; summary of the method: as §2

| IC50 [1] | IC50 [2] | Compound | also measured |
| --- | --- | --- | --- |
| 2 µM | 0.8 µM | c1ccc(-c2ccc(CNCCCNCc3ccc(-c4ccccc4)cc3)cc2)cc1 |  |
|  |  | c1ccc(-c2ccc(CNCCCCNCc3ccc(-c4ccccc4)cc3)cc2)cc1 | IC50 [3]: 1.92 µM; IC50 [4]: 0.74 µM; IC50 [5]: 0.59 µM; IC50 [6]: 0.77 µM |
|  |  | c1ccc2c(CNCCCCNCc3cccc4ccccc34)cccc2c1 | IC50 [7]: 7.2 µM; IC50 [8]: 10.1 µM; IC50 [3]: 9.1 µM; IC50 [4]: 8.5 µM; IC50 [9]: 4.6 µM; DC50 [10]: 8.7 µM; IC50 [5]: 5.4 µM; IC50 [6]: 10 µM; IC50 [11]: 6.5 µM |
| 2.8 µM | 3.2 µM | COc1ccc(CNCCCCNCc2ccc(OC)c3ccccc23)c2ccccc12 |  |
| 205 µM | 143 µM | O=[N+]([O-])c1ccc(CNCCCCNCc2ccc([N+](=O)[O-])cc2)cc1 |  |
| 42 µM | 10 µM | N#Cc1cccc(CNCCCCNCc2cccc(C#N)c2)c1 |  |
| 0.06 µM | 0.07 µM | O=C1c2cccc3cccc(c23)C(=O)N1CCNCCCNCCN1C(=O)c2cccc3cccc(c23)C1=O [ELINAFIDE] |  |
| 58 µM | 58 µM | COc1cc(CNCCCCNCc2cc(OC)c(OC)c(OC)c2)cc(OC)c1OC |  |
| 18 µM | 9 µM | O=[N+]([O-])c1cccc(CNCCCCNCc2cccc([N+](=O)[O-])c2)c1 |  |
| 1.3 µM | 0.48 µM | c1ccc(-c2ccc(CNCCCCCNCc3ccc(-c4ccccc4)cc3)cc2)cc1 |  |
| 3.5 µM | 2.7 µM | c1ccc2c(CNCCCCNCc3c4ccccc4cc4ccccc34)c3ccccc3cc2c1 |  |
| 201 µM | 50 µM | NCCCCNCc1ccc([N+](=O)[O-])cc1 |  |
| 84 µM | 22 µM | N#Cc1ccc(CNCCCCNCc2ccc(C#N)cc2)cc1 |  |
| 7 µM | 14 µM | c1ccc2c(CNCc3ccc(CNCc4cccc5ccccc45)cc3)cccc2c1 |  |
|  |  | c1ccc(N(c2ccccc2)c2ccc(CNCCCCNCc3ccc(N(c4ccccc4)c4ccccc4)cc3)cc2)cc1 | IC50 [7]: 0.61 µM; IC50 [8]: 0.64 µM; IC50 [3]: 0.62 µM; IC50 [4]: 0.68 µM; IC50 [9]: 0.94 µM; IC50 [5]: 0.4 µM; DC50 [12]: 9.4 µM; IC50 [6]: 0.6 µM; IC50 [11]: 0.65 µM |
| 19 µM | 15 µM | [N-]=[N+]=Nc1cccc(CNCCCCNCc2cccc(N=[N+]=[N-])c2)c1 |  |
| 62 µM | 23 µM | O=[N+]([O-])c1ccccc1CNCCCCNCc1ccccc1[N+](=O)[O-] |  |
| 6.6 µM | 1.85 µM | c1ccc2c(c1)Cc1cc(CNCCCCNCc3ccc4c(c3)Cc3ccccc3-4)ccc1-2 |  |

| IC50 [1] | IC50 [2] | Compound | also measured |
| --- | --- | --- | --- |
| 9.4 µM | 8.4 µM | c1ccc2c(CNCCCCNCc3ccnc4ccccc34)ccnc2c1 |  |
| > 300 µM | 211 µM | NCCCCNCc1ccccc1 |  |
| 19 µM | 20 µM | c1cc(CNCc2cccc3ccccc23)cc(CNCc2cccc3ccccc23)c1 |  |
| > 300 µM | > 300 µM | Nc1cccc(CNCCCCNCc2cccc(N)c2)c1 |  |
| 2.1 µM | 2.5 µM | c1ccc2cc(CNCCCCNCc3ccc4ccccc4c3)ccc2c1 |  |
| 65 µM | 20 µM | Clc1ccc(CNCCCCNCc2ccc(Cl)c(Cl)c2)cc1Cl |  |
| 70 µM | 56 µM | c1cc2c(cc1CNCCCCNCc1ccc3c(c1)OCO3)OCO2 |  |
|  |  | Cn1cc(NC(=O)c2cc(NC(=O)c3cc(NC=O)cn3C)cn2C)cc1C(=O)NCCC(=N)N [STALLIMYCIN] | DC50 [12]: 44 µM |
| 146 µM | 98 µM | Nc1ccccc1CNCCCCNCc1ccccc1N |  |
| 21 µM | 6 µM | COc1ccc(CNCCCCNCc2ccc(OC)cc2)cc1 |  |
| > 300 µM | 211 µM | NCCCCNCc1cccc2ccccc12 |  |
| 25 µM | 37 µM | c1ccc2c(CCNCCCCNCCc3cccc4ccccc34)cccc2c1 |  |
| 77 µM | 51 µM | c1ccc2c(CNCCCCNCc3c[nH]c4ccccc34)c[nH]c2c1 |  |
| 8.3 µM | 6.5 µM | c1ccc2c(CNCCCCCNCc3cccc4ccccc34)cccc2c1 |  |
| 5.1 µM | 4.3 µM | c1ccc2c(CNCCCNCc3cccc4ccccc34)cccc2c1 |  |
| 5 µM | 7 µM | CC(CCC(C)NCc1cccc2ccccc12)NCc1cccc2ccccc12 (stereo not given) |  |
| 197 µM | 56 µM | CN(C)c1ccc(CNCCCCNCc2ccc(N(C)C)cc2)cc1 |  |
